Here are results for 10 molecules from ChEMBL document CHEMBL4359857, “Design, synthesis and biological evaluation of chalcones as reversers of P-glycoprotein-mediated multidrug resistance” (Eur J Med Chem, 2019).

The source made the active and inactive calls. No cut-off for these calls is given here.

The nature of data set [1]: Cytotoxicity against human MCF7/Dox cells assessed as cell survival at 12.5 uM after 48 hrs by MTT assay relative to control. The class given is cell-based. Conditions: read-out: Survival. On the technique in general: Formazan colour is commonly taken as a measure of viable cells.
Data set [2] in a line: Reversal of P-gp-mediated multidrug resistance in human MCF7/Dox cells assessed as potentiation of doxorubicin-induced cytotoxicity by measuring doxorubicin IC50 at 12.5 uM after 48 hrs by MTT assay (reference value: 51.19 +/- 0.95 microM).
Data set [3] has as its system MCF7-DOX. As to the kind of experiment: Cytotoxicity against human MCF7/Dox cells assessed as reduction in cell viability after 48 hrs by MTT assay. In kind it is cell-based.
The subject of data set [4] is MCF7-DOX. As to the kind of experiment: Antitumour activity against human MCF7/Dox cells xenografted in Balb/c mouse assessed as tumour growth inhibition at 5 to 15 mg/kg in presence of doxorubicin and measured after 30 days. The class given is functional, organism-based. On the technique in general: In xenograft studies the graft and the host belong to different species.

A short description of data set [5]: Cytotoxicity against human MCF7/Dox cells assessed as growth inhibition after 48 hrs by MTT assay. The class given is cell-based.
A short description of data set [6]: Cytotoxicity against human MCF7 cells assessed as growth inhibition after 48 hrs by MTT assay. The class given is cell-based.
The subject of data set [7] is MCF7-DOX. As to the kind of experiment: Antitumour activity against human MCF7/Dox cells xenografted in Balb/c mouse assessed as reduction in tumour volume at 5 to 15 mg/kg and measured after 30 days. In kind it is functional, organism-based.
Data set [8] in a line: Toxicity in Balb/c mouse xenografted with human MCF7/Dox cells assessed as effect on body weight at 5 to 15 mg/kg in presence of doxorubicin and measured after 30 days. In kind it is organism-based. Conditions: in vivo, 720 h.
Data set [9] relates to MCF7-DOX. Put plainly: Down regulation of p-gp mRNA expression in human MCF7/Dox cells at 12.5 uM in presence of doxorubicin after 48 hrs by RT-PCR analysis. The class given is functional, cell-based. A digest of the protocol: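 MCF-7/DOX cells exposed for 48 h to compound (12.5 µM), DOX (8 µM), or both. P-gp mRNA measured by RT-PCR versus control and DOX-alone groups.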

Data set [10] has as its target Multidrug resistance-associated protein 1 (Homo sapiens, UniProt P33527). Put plainly: Reversal of MRP-1 (unknown origin)-mediated multidrug resistance expressed in human H69AR cells assessed as potentiation of doxorubicin-induced cytotoxicity at 25 uM after 48 hrs by MTT assay. The class given is cell-based. The gist of the method: (§1)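 Transporter selectivity screen by MTT in H69AR (MRP1-overexpressing) with doxorubicin, and in MDCK II BCRP with mitoxantrone. Compound tested at 12.5 and 25 µM alongside the cytostatic. Reversal read as decreased viability versus cytostatic alone.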

Data set [11] can be described thus: Cytotoxicity against human H69 cells assessed as growth inhibition after 48 hrs by MTT assay. Conditions: H69 cells (NCI-H69). The class given is cell-based.
Data set [12] has as its system MCF7. Put plainly: Antimigratory activity against human MCF7 cells after 24 hrs by wound healing assay. In kind it is functional, cell-based. A digest of the protocol:
(§2)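 Wound-healing assay on confluent monolayers of MCF-7 or MCF-7/DOX cells. Cells treated 24 h, then wound width imaged and migration quantified against untreated control cells. Means ± SD, n = 3.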

In data set [13] the target is T1, Broad substrate specificity ATP-binding cassette transporter ABCG2 (Homo sapiens, UniProt Q9UNQ0).
T1 sequence (Q9UNQ0 whole entry): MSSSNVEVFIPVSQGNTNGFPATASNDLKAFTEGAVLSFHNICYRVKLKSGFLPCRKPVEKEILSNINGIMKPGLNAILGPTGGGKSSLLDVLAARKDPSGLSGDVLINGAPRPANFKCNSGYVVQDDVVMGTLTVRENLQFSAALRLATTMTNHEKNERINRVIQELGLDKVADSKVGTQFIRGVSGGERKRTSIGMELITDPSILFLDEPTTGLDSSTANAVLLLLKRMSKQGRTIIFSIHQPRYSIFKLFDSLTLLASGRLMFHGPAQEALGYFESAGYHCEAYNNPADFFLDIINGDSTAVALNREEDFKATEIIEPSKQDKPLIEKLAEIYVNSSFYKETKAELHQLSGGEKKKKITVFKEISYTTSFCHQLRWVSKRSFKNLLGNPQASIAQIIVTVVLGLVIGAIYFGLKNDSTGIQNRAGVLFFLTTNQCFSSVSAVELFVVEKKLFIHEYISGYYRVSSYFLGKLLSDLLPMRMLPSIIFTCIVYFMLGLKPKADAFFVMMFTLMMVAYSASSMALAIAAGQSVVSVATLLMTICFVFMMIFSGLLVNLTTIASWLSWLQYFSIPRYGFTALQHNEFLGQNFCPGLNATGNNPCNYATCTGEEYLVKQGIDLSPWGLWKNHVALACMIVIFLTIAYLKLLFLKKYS
As to the kind of experiment: Reversal of ABCG2 (unknown origin)-mediated multidrug resistance expressed in MDCK2 cells assessed as potentiation of mitoxantrone-induced cytotoxicity at 25 uM after 48 hrs by MTT assay. The class given is cell-based. A digest of the protocol: as §1

A short description of data set [14]: Cytotoxicity against MDCK2 cells expressing BCRP assessed as growth inhibition after 48 hrs by MTT assay. The class given is ADME, cell-based, Canis lupus familiaris. Conditions: dog, MDCK2 (MDCK-II) cells expressing BCRP.
Data set [15] can be described thus: Cytotoxicity against human H69AR cells assessed as growth inhibition after 48 hrs by MTT assay. In kind it is cell-based.
Data set [16] has as its system MCF7. Put plainly: Antimigratory activity against human MCF7 cells after 36 hrs by crystal violet staining based transwell migration assay. In kind it is functional, cell-based. The gist of the method: (§3)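 Transwell migration assay with MCF-7 or MCF-7/DOX cells treated 36 h. Migrated cells quantified against untreated control cells. Means ± SD, n = 3.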
Data set [17] relates to MCF7-DOX. Put plainly: Antimigratory activity against human MCF7/Dox cells after 24 hrs by wound healing assay. In kind it is functional, cell-based. The gist of the method:
as §2

Data set [18] deals with MCF7-DOX. Put plainly: Antimigratory activity against human MCF7/Dox cells after 36 hrs by crystal violet staining based transwell migration assay. In kind it is functional, cell-based. A digest of the protocol: as §3
Data set [19] deals with MCF7-DOX. Put plainly: Down regulation of p-gp protein expression in human MCF7/Dox cells at 12.5 uM in presence of doxorubicin by Western blotting analysis. The class given is functional, cell-based. Conditions: TDE = time-dependent effect. The gist of the method: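 MCF-7/DOX cells exposed to compound (12.5 µM), DOX (8 µM), or the combination for 24 h and 48 h. P-gp protein measured by western blot. MCF-7 parental cells used as reference.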
A general note: Immunoblotting shows a protein as a band on a membrane.

Data set [20] in a line: Toxicity in Balb/c mouse xenografted with human MCF7/Dox cells assessed as body weight at 5 to 15 mg/kg administered for 30 days and measured for every 2 days. The class given is organism-based. Conditions: in vivo.
The test system of data set [21] is MCF7-DOX. Put plainly: Antitumour activity against human MCF7/Dox cells xenografted in Balb/c mouse assessed as reduction in tumour weight at 5 to 15 mg/kg and measured after 30 days. In kind it is functional, organism-based.
A short description of data set [22]: Cytotoxicity against MDCK2 cells assessed as growth inhibition after 48 hrs by MTT assay. Conditions: dog, MDCK2 (MDCK-II) cells. The class given is cell-based, Canis lupus familiaris.
The target of data set [23] is ATP-dependent translocase ABCB1 (Homo sapiens, UniProt P08183). As to the kind of experiment: Reversal of P-gp mediated drug efflux in human MCF7/Dox cells assessed as increase in intracellular doxorubicin accumulation at 12.5 uM after 24 hrs by DAPI based fluorescence microscopic analysis. In kind it is cell-based. A digest of the protocol:
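MCF-7/DOX cells exposed to DOX 8 µM with or without compound at 12.5 µM. Nuclei stained with DAPI. Intracellular DOX red fluorescence imaged by fluorescence microscopy.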

Data set [24] concerns MCF7-DOX. Put plainly: Antitumour activity against human MCF7/Dox cells xenografted in Balb/c mouse assessed as tumour growth inhibition at 2 mg/kg measured after 30 days. The class given is functional, organism-based.

A word on the IC50: it is the concentration that gives 50% inhibition. Usually GI50 stands for the concentration that inhibits growth by half.

Sequence of Multidrug resistance-associated protein 1 (P33527 whole entry): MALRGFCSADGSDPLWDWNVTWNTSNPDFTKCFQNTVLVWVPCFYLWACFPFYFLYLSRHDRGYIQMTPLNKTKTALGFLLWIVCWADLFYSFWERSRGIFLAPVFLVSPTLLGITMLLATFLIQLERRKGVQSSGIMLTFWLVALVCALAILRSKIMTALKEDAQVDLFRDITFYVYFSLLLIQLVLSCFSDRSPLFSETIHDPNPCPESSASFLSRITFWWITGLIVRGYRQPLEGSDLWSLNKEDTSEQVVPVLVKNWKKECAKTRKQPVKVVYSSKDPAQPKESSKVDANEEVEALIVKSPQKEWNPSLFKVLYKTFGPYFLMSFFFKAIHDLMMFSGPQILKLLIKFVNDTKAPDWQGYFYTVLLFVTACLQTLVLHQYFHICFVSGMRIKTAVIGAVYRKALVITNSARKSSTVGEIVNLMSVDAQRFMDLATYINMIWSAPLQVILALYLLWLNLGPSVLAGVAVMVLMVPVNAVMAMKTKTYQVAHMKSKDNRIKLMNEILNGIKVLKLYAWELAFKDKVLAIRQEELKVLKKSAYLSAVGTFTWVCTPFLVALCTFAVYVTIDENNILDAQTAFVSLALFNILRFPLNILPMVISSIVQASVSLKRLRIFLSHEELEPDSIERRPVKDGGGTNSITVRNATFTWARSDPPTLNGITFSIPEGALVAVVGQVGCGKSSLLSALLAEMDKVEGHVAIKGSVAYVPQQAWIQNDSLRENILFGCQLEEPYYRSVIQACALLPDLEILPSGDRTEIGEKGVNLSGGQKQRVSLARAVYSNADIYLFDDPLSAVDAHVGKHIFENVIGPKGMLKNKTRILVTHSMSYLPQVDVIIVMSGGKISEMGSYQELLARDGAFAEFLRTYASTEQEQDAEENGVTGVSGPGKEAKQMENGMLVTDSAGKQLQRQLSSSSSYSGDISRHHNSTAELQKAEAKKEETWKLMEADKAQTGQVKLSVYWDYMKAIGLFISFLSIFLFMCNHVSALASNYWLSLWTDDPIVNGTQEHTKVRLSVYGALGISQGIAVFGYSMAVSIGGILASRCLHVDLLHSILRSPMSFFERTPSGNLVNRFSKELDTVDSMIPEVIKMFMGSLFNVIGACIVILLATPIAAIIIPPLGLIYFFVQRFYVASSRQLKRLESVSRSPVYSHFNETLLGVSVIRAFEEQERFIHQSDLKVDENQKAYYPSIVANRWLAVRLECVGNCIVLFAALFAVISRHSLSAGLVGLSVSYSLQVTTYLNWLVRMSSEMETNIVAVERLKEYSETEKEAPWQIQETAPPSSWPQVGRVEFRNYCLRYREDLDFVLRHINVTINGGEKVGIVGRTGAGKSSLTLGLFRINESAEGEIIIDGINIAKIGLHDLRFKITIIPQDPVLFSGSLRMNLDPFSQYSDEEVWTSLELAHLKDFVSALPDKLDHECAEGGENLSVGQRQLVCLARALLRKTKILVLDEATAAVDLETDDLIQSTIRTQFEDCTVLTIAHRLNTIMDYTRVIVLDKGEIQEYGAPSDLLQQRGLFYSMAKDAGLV
Sequence of ATP-dependent translocase ABCB1 (P08183 whole entry): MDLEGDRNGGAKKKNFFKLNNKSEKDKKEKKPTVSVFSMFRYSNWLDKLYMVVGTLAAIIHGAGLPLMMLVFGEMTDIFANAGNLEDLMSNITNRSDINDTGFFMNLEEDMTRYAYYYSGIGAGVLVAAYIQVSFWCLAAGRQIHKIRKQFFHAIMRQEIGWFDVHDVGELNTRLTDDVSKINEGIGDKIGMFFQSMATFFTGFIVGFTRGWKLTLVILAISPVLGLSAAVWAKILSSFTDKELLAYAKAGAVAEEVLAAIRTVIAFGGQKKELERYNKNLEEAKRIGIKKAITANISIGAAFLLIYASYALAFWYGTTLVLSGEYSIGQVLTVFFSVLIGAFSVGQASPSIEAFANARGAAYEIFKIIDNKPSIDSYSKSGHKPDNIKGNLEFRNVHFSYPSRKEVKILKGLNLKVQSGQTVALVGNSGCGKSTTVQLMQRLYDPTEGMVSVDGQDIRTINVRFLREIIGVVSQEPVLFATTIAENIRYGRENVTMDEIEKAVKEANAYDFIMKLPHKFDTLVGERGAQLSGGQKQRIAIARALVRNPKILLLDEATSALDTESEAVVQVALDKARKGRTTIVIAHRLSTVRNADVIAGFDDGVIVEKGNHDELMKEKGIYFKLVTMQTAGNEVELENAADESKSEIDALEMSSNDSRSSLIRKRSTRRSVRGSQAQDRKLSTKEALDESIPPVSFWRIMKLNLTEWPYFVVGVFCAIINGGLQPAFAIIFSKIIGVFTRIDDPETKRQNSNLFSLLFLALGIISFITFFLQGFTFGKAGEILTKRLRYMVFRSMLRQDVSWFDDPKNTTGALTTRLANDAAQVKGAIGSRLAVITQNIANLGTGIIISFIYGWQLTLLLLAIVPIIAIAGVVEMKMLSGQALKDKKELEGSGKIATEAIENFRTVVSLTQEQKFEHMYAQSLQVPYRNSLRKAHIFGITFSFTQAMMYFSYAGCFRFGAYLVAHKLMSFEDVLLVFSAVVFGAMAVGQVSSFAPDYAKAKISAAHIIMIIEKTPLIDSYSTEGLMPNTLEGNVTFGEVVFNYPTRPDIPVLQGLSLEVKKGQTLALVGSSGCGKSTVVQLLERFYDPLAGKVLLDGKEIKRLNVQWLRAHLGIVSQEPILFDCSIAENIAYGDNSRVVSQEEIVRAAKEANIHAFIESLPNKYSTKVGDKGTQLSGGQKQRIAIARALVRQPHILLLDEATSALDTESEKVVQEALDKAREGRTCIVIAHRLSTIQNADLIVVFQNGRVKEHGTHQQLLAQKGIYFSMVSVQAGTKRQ

Turning to `COc1cc(OC)c(C(=O)/C=C/c2ccc(N3CCNCC3)cc2)c(O)c1CC=C(C)C`, in data set [1], the viability at 48 h, 12.5 µM stood at 98.3%. Further, the IC50 in [2] was 14.84 µM; in data set [3] it was 57.8 µM.
The like results for `COc1cc(OC)c(C(=O)/C=C/c2ccc(F)cc2)c(O)c1CC=C(C)C` were, in that order, 94.3%, 17.96 µM and 53.7 µM.
The corresponding values for `COc1cc(OC)c(C(=O)/C=C/c2cccc([N+](=O)[O-])c2)c(O)c1CC=C(C)C` are greater than 99%, 8.83 µM and 57 µM.
`COc1cc(OC)c(C(=O)/C=C/c2cccc(N3CCNCC3)c2)c(O)c1CC=C(C)C`: the TGI entry in data set [4] is “Active”. Besides, the GI50 at 48 h in [5] was greater than 100 µM; in [6] it was greater than 100 µM; in data set [11], greater than 100 µM; in [14], greater than 100 µM; in data set [15], 91.7 µM; in [22], greater than 100 µM. Moreover, the inhibition entry in data set [7] and in data set [21] was “inactive” throughout. Also, the Activity result in data set [8] and in data set [20] was “Non-Toxic” each time. Further, the inhibition entry in data set [9], in data set [12], in data set [16], in [17] and in data set [18] was “Active” in each case. In addition, the “inhibition (INH)” value is on record as “Not Active” in data set [10], “Not Active” in data set [13] and “Active” in data set [23]. Besides, the viability at 48 h, 12.5 µM in data set [1] was greater than 99%. In [19], the inhibition result is “Tde”. Also, the IC50 in [3] was found to be 99.9 µM.
For `COc1cc(O)c(C(=O)/C=C/c2ccc(N3CCNCC3)cc2)c(OC)c1`, the viability at 48 h, 12.5 µM in data set [1] came out at 94.2%. Further, the IC50 in data set [2] was found to be 16.62 µM; in [3] it was 67.5 µM.
The like results for `COc1cc(OC)c(C(=O)/C=C/c2ccc(C(F)(F)F)cc2)c(O)c1CC=C(C)C` were, in that order, greater than 99%, 23.59 µM and 73.7 µM.
The corresponding values for `COc1cc(OC)c(C(=O)/C=C/c2ccccc2)c(O)c1CC=C(C)C` are 90.6%, 20.64 µM and 65.4 µM.
The like results for `COc1cc(OC)c(C(=O)/C=C/c2cccc(N3CCNCC3)c2)c(O)c1C` were, in that order, 95.8%, 4 µM and 98.7 µM.
`COc1cccc2c1C(=O)c1c(O)c3c(c(O)c1C2=O)C[C@@](O)(C(=O)CO)C[C@@H]3O[C@H]1C[C@H](N)[C@H](O)[C@H](C)O1`: the inhibition result in data set [24] was “inactive”.
As to `COc1cc(O)c(C(=O)/C=C/c2cccc(N3CCN(C(=O)OC(C)(C)C)CC3)c2)c(OC)c1`, the viability at 48 h, 12.5 µM in data set [1] came to 85.4%. In addition, the IC50 was determined as 39.95 µM in data set [2] and 56.7 µM in data set [3].
